Experimental findings from ChEMBL document CHEMBL3124926, “Identification of highly efficacious glucocorticoid receptor agonists with a potential for reduced clinical bone side effects” (J Med Chem, 2014) are described below.

The target in experiment [1] is T1, Glucocorticoid receptor (Homo sapiens) (UniProt P04150).
T1 sequence (whole entry): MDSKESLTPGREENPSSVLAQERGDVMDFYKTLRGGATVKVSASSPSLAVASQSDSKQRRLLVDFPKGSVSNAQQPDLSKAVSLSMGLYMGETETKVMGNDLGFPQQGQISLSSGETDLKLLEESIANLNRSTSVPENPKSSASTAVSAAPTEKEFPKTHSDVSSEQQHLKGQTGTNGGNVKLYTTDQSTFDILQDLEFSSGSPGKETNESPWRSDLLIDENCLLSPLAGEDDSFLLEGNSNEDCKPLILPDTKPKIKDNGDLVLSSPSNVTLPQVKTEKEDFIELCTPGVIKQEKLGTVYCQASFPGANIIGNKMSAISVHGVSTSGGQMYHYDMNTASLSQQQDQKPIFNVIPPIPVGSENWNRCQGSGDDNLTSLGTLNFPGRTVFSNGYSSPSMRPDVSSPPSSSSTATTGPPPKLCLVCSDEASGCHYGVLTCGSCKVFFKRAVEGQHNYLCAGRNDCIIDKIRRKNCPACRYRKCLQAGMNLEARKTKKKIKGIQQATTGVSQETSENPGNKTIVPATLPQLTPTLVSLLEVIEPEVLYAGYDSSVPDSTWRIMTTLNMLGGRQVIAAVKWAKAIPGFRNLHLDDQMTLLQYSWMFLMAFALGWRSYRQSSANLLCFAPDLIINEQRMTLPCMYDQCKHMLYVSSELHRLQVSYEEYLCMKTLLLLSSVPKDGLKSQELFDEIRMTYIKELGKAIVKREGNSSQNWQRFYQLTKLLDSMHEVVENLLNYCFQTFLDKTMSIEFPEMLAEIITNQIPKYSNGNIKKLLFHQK
Put plainly: Transrepression activity at glucocorticoid receptor in human fibroblasts assessed as inhibition of IL-1-induced IL-6 production at 2 uM after 18 to 24 hrs relative to dexomethasone. In outline:
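Human foreskin fibroblasts grown in Iscove's medium with 10% charcoal/dextran-treated FBS, plated at 20000/well two days before. Medium replaced, then compound (0.4% DMSO final) and recombinant human IL-1 (1 ng/mL final) added. 18–24 h at 37 °C; IL-6 in medium quantified by electrochemiluminescence, DELFIA or ELISA. IC50 by four-parameter fit of duplicate 11-point curves. Efficacy relative to dexamethasone (100%); top concentration 2 μM.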

The target in another experiment is T2, Glucocorticoid receptor (Homo sapiens, UniProt P04150).
T2 sequence (P04150 whole entry): T1 sequence (whole entry)
Put plainly: Competitive binding affinity to glucocorticoid receptor (unknown origin) expressed in baculovirus-infected cell system after 1 hr by fluorescence polarization assay in presence of tetramethylrhodamine-labeled dexamethasone. In outline:
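Lysates of baculovirus-infected insect cells co-expressing receptor with HSP-70, HSP-90 and p23 (GR diluted 300-fold, MR 17-fold). Probe 5 nM tetramethylrhodamine-dexamethasone in TES/KCl/molybdate/EDTA/CHAPS/glycerol/DTT buffer, pH 7.4, 1% DMSO. 1 h at room temperature in the dark; fluorescence polarization read (ex 550/em 580 nm). Background set with 2 μM dexamethasone. IC50 from duplicate 11-point curves, four-parameter fit, mean of at least two determinations.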

Experiment [2] has as its target T1, Glucocorticoid receptor (Homo sapiens). Put plainly: Agonist activity at glucocorticoid receptor in human […] cells assessed as suppression of vitamin D-induced osteocalcin production at 2 uM after 48 hrs by Gla-type osteocalcin ELISA relative to dexomethasone. Type of experiment: cell-based. The method in brief: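 MG-63 human osteosarcoma cells plated at 20000/well in DMEM/F-12 with 1% charcoal-filtered FBS and 10 μg/mL vitamin C. Medium refreshed next day, then vitamin D (10 nM final) added with compound (2 × 10−6 to 10−10 M), duplicates. Incubated 48 h at 37 °C; supernatant osteocalcin measured by Gla-type ELISA. Vitamin D-only wells = 100%. Max efficacy at 2 μM is relative to dexamethasone (100%).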
A general note: An ELISA detects its analyte on a solid surface through an enzyme-linked reagent.

The target in another experiment is T3, Progesterone receptor (Homo sapiens, UniProt P06401).
T3 sequence (P06401 whole entry): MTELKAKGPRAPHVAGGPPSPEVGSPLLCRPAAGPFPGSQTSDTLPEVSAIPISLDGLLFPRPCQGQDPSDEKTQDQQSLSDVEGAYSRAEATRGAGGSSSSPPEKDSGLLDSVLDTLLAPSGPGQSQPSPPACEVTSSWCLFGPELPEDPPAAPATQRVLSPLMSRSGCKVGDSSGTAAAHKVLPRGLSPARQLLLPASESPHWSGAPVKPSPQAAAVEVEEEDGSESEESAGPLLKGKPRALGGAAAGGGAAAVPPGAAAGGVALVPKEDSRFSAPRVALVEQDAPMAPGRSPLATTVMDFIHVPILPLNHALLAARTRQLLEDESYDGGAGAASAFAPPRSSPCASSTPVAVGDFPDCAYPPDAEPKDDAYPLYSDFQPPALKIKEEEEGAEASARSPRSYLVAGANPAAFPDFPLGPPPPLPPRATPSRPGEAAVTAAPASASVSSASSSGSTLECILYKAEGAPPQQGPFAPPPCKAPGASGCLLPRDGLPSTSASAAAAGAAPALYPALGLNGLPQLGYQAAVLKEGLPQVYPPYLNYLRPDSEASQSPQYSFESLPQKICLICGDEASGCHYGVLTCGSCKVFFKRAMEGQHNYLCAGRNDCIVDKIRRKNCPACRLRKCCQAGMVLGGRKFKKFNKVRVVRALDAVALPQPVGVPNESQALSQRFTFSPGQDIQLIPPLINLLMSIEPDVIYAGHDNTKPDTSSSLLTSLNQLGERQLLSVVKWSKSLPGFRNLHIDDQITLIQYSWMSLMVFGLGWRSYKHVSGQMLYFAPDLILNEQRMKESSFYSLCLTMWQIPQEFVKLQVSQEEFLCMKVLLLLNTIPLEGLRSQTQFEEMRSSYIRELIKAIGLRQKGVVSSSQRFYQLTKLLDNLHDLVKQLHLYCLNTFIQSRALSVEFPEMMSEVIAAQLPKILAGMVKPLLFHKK
Put plainly: Competitive binding affinity to progesterone receptor (unknown origin) expressed in baculovirus-infected cell system after 1 hr by fluorescence polarization assay in presence of tetramethylrhodamine-labeled RU-486. In outline:
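PR from lysate of insect cells infected with receptor baculovirus alone, diluted 13-fold. Probe 5 nM tetramethylrhodamine-labeled RU-486 in pH 7.4 TES/KCl/molybdate buffer with 1% DMSO. 1 h at room temperature in the dark, then fluorescence polarization (ex 550/em 580 nm). Background set with 2 μM RU-486. IC50 from duplicate 11-point curves, four-parameter logistic fit, mean of at least two determinations.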

Where only a bound is given, the exact number is not on record here.

As a reminder, the Emax is the maximal effect, on the per cent scale that the assay sets. In general, IC50 refers to the concentration that inhibits the measured activity by half.

On to `CC(C)(CC(O)(Cc1cc2ncncc2[nH]1)C(F)(F)F)c1ccc(F)cc1O` (racemic), for which the Emax in experiment [1] was 86%; in experiment [2] it was 28%. The figures for the IC50 on Glucocorticoid receptor and on Progesterone receptor were 5 nM and 880 nM, respectively.

Take `Cc1ccc(F)cc1C(C)(C)CC(O)(Cc1cc2cc(-c3ccccc3)nnc2[nH]1)C(F)(F)F` (racemic): the IC50 on Glucocorticoid receptor is 13 nM; at Progesterone receptor, > 2000 nM. The Emax in experiment [2] was found to be 73%.

For `Cc1ccc(F)cc1C(C)(C)C[C@@](O)(Cc1cc2nnccc2[nH]1)C(F)(F)F`, the Emax was found to be 86% in experiment [1] and 34% in experiment [2]. For the same compound, the IC50 was 5 nM at Glucocorticoid receptor and > 2000 nM on Progesterone receptor.

`CC(C)(CC(O)(Cc1cc2ncncc2[nH]1)C(F)(F)F)c1cc(Cl)cc2c1OCC2` (racemic): the Emax in experiment [1] worked out at 87%; in experiment [2] it was 35%. Further, the IC50 on Glucocorticoid receptor is 5 nM; at Progesterone receptor, 1700 nM.

Turning to `Cc1ccc(F)cc1C(C)(C)CC(O)(Cc1cc2nc(-c3ccccc3)ncc2[nH]1)C(F)(F)F` (racemic), the Emax in experiment [1] was 93%; in experiment [2], 72%. Further, the values for the IC50 at Glucocorticoid receptor and on Progesterone receptor were 5 nM and > 2000 nM, respectively.

For the compound `Cc1ccc(F)cc1C(C)(C)CC(O)(Cc1cc2nc(-c3cccnc3)ncc2[nH]1)C(F)(F)F` (racemic), the Emax was found to be 92% in experiment [1] and 74% in experiment [2]. In addition, the IC50 on Glucocorticoid receptor was 5 nM; on Progesterone receptor, > 2000 nM.

Consider `Cc1ccc(F)cc1C(C)(C)CC(O)(Cc1cc2nc(N3CCS(=O)(=O)CC3)ncc2[nH]1)C(F)(F)F` (racemic), for which the Emax in experiment [1] worked out at 84%; in experiment [2], 80%. Besides, the IC50 on Glucocorticoid receptor was 8 nM; at Progesterone receptor it was > 2000 nM.

On to `Cc1ccc(F)cc1C(C)(C)CC(O)(Cc1cc2nnccc2[nH]1)C(F)(F)F` (racemic), for which the values for the Emax in experiment [1] and in experiment [2] were 85% and 45%, respectively. The IC50 at Glucocorticoid receptor was 7 nM; on Progesterone receptor, > 2000 nM.

Regarding `Cc1ccc(F)cc1C(C)(C)CC(O)(Cc1cc2ncncc2[nH]1)C(F)(F)F` (racemic), the results for the Emax in experiment [1] and in experiment [2] were 74% and 32%, respectively. Moreover, the IC50 is 8 nM at Glucocorticoid receptor and > 2000 nM on Progesterone receptor.

For `Cc1ccc(F)cc1C(C)(C)C[C@@](O)(Cc1cc2ncncc2[nH]1)C(F)(F)F`, the Emax in experiment [1] was determined as 72%; in experiment [2] it was 32%. In addition, the figures for the IC50 at Glucocorticoid receptor and on Progesterone receptor were 4 nM and > 2000 nM, respectively.
